# Test results from ChEMBL document CHEMBL5674880 (PLoS One, 2018).
# Columns and labels:
# Type in all cases: functional, cell-based
# [1] = Antiproliferative activity against human CML-T1 cells after 10 days; conditions: CML-T1, 240 h
# Method in brief: (§1)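 Tested as part of a 240-line cancer cell panel (Eurofins Oncopanel); all lines were mycoplasma-negative and STR-verified. Cells were exposed to a compound concentration series in 2D culture for 10 days. The highest concentration was 10 μM or 25 μM, depending on the inhibitor. Antiproliferative IC50 was derived from the mean of three biological replicates.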
# [2] = Antiproliferative activity against human RKOAS451 cells after 10 days; conditions: RKOAS451, 240 h
# Method in brief: (§2)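 Broad cancer cell line panel (Eurofins Oncopanel, about 240 lines; mycoplasma negative, STR verified) grown in 2D culture and exposed to compound in a 10-day proliferation assay. The top concentration was 10 μM for the SMYD2 inhibitor series and 25 μM for the SMYD3 inhibitor. The proliferative IC50 is taken from concentration-response data, each value the mean of three biological replicates.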
# [3] = test system: CAPAN-1; assay: Antiproliferative activity against human CAPAN-1 cells after 10 days; conditions: CAPAN-1, 240 h; method in brief: as §1
# [4] = test system: 639-V; assay: Antiproliferative activity against human 639-V cells after 10 days; conditions: 240 h; method in brief: as §1
# [5] = test system: SW-620; assay: Antiproliferative activity against human SW620 cells after 10 days; conditions: SW-620, 240 h
# [6] = test system: SK-N-FI; assay: Antiproliferative activity against human SK-N-FI cells after 10 days; conditions: 240 h
# [7] = test system: BHT-101; assay: Antiproliferative activity against human BHT-101 cells after 10 days; conditions: BHT-101, 240 h; method in brief: as §1
# [8] = Antiproliferative activity against human OCUG-1 cells after 10 days; conditions: OCUG-1, 240 h; method in brief: as §2
# [9] = test system: MC-IXC; assay: Antiproliferative activity against human MC-IXC cells after 10 days; conditions: 240 h; method in brief: as §2
# [10] = test system: NCI-H520; assay: Antiproliferative activity against human NCI-H520 cells after 10 days; conditions: NCI-H520, 240 h; method in brief: as §2
# [11] = test system: SNB-19; assay: Antiproliferative activity against human SNB-19 cells after 10 days; conditions: SNB-19, 240 h
# [12] = test system: A-427; assay: Antiproliferative activity against human A-427 cells after 10 days; conditions: A-427, 240 h; method in brief: as §1
# [13] = test system: A673; assay: Antiproliferative activity against human A673 cells after 10 days; conditions: A673, 240 h; method in brief: as §1
# [14] = test system: HCT-116; assay: Antiproliferative activity against human HCT-116 cells after 10 days; conditions: HCT-116, 240 h
# Method in brief: (§3)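 10-day 2D proliferation screen of a broad cancer cell panel (about 240 lines, Eurofins Oncopanel). All lines were mycoplasma negative and STR verified. Compounds were dosed up to a top concentration of 10 μM or 25 μM, depending on the inhibitor. Anti-proliferative IC50 values are the average of three biological replicates.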
# [15] = test system: HOS; assay: Antiproliferative activity against human HOS cells after 10 days; conditions: 240 h; method in brief: as §3
# [16] = test system: L-428; assay: Antiproliferative activity against human L-428 cells after 10 days; conditions: L-428, 240 h; method in brief: as §2
# [17] = test system: RPMI-8226; assay: Antiproliferative activity against human RPMI-8226 cells after 10 days; conditions: RPMI-8226, 240 h
# [18] = test system: NCI-H596; assay: Antiproliferative activity against human NCI-H596 cells after 10 days; conditions: NCI-H596, 240 h; method in brief: as §2
# [19] = test system: LS-1034; assay: Antiproliferative activity against human LS1034 cells after 10 days; conditions: LS-1034, 240 h; method in brief: as §2
# [20] = Antiproliferative activity against human C32TG cells after 10 days; conditions: 240 h; method in brief: as §1
# [21] = test system: EFM-19; assay: Antiproliferative activity against human EFM-19 cells after 10 days; conditions: EFM-19, 240 h; method in brief: as §3
# [22] = test system: CFPAC-1; assay: Antiproliferative activity against human CFPAC-1 cells after 10 days; conditions: CFPAC-1, 240 h; method in brief: as §1
# [23] = test system: HCT-8; assay: Antiproliferative activity against human HCT-8 cells after 10 days; conditions: HCT-8, 240 h; method in brief: as §3
# [24] = test system: SK-OV-3; assay: Antiproliferative activity against human SK-OV-3 cells after 10 days; conditions: SK-OV-3, 240 h
# [25] = test system: COLO 320DM; assay: Antiproliferative activity against human COLO 320DM cells after 10 days; conditions: 240 h; method in brief: as §1
# [26] = Antiproliferative activity against human C4-1 cells after 10 days; conditions: C4-1, 240 h; method in brief: as §1
# [27] = test system: SW872; assay: Antiproliferative activity against human SW872 cells after 10 days; conditions: SW872, 240 h
# [28] = test system: NCI-H69; assay: Antiproliferative activity against human NCI-H69 cells after 10 days; conditions: NCI-H69, 240 h; method in brief: as §2
# [29] = test system: T-24; assay: Antiproliferative activity against human T24 cells after 10 days; conditions: T-24, 240 h
# [30] = Antiproliferative activity against human SW579 cells after 10 days; conditions: SW579, 240 h
# [31] = test system: MCF7; assay: Antiproliferative activity against human MCF7 cells after 10 days; conditions: MCF7, 240 h; method in brief: as §2
# [32] = test system: HCT-15; assay: Antiproliferative activity against human HCT-15 cells after 10 days; conditions: HCT-15, 240 h
# Method in brief: (§4)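 Cell lines run in the Eurofins Oncopanel broad cancer panel, all mycoplasma-negative and STR-verified. Cells were exposed to a compound concentration series in a 10-day proliferation assay, and an anti-proliferative IC50 was derived. Values are the mean of three biological replicates.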
# [33] = test system: HMCB cell line; assay: Antiproliferative activity against human HMCB cells after 10 days; conditions: 240 h; method in brief: as §3
# [34] = test system: DB; assay: Antiproliferative activity against human DB cells after 10 days; conditions: 240 h; method in brief: as §3
# [35] = test system: C-33-A; assay: Antiproliferative activity against human C-33-A cells after 10 days; conditions: 240 h; method in brief: as §1
# [36] = test system: NCI-H292; assay: Antiproliferative activity against human NCI-H292 cells after 10 days; conditions: NCI-H292, 240 h; method in brief: as §2
# [37] = test system: Hs746T; assay: Antiproliferative activity against human Hs746T cells after 10 days; conditions: 240 h; method in brief: as §3
# [38] = test system: UMUC3; assay: Antiproliferative activity against human UM-UC-3 cells after 10 days; conditions: UMUC3, 240 h
# [39] = test system: COLO 201; assay: Antiproliferative activity against human COLO201 cells after 10 days; conditions: COLO 201, 240 h; method in brief: as §3
# [40] = test system: SCC-25; assay: Antiproliferative activity against human SCC-25 cells after 10 days; conditions: SCC-25, 240 h
# [41] = test system: EM-2; assay: Antiproliferative activity against human EM-2 cells after 10 days; conditions: EM-2, 240 h; method in brief: as §3
# [42] = test system: HT1197; assay: Antiproliferative activity against human HT1197 cells after 10 days; conditions: HT1197, 240 h; method in brief: as §4
# [43] = test system: Jurkat; assay: Antiproliferative activity against human Jurkat cells after 10 days; conditions: 240 h; method in brief: as §2
# [44] = test system: SCC-4; assay: Antiproliferative activity against human SCC-4 cells after 10 days; conditions: SCC-4, 240 h
# [45] = test system: SW-403; assay: Antiproliferative activity against human SW403 cells after 10 days; conditions: SW-403, 240 h
# [46] = test system: MIA PaCa-2; assay: Antiproliferative activity against human Mia PaCa-2 cells after 10 days; conditions: MIA PaCa-2, 240 h; method in brief: as §2
# [47] = test system: Y79; assay: Antiproliferative activity against human Y79 cells after 10 days; conditions: Y79, 240 h
# [48] = test system: J82; assay: Antiproliferative activity against human J82 cells after 10 days; conditions: J82, 240 h; method in brief: as §2
# [49] = test system: NALM-6; assay: Antiproliferative activity against human NALM-6 cells after 10 days; conditions: NALM-6, 240 h; method in brief: as §2
smiles,measurement,setting,value
O=C(NC1CN(Cc2cnn(Cc3ccccc3)c2)C1)c1cn(C2CC2)nn1,IC50,[1],> 10000 nM
same,IC50,[2],> 10000 nM
same,IC50,[3],> 10000 nM
same,IC50,[4],> 10000 nM
same,IC50,[5],> 10000 nM
same,IC50,[6],> 10000 nM
same,IC50,[7],> 10000 nM
same,IC50,[8],> 10000 nM
same,IC50,[9],> 10000 nM
same,IC50,[10],> 10000 nM
same,IC50,[11],> 10000 nM
same,IC50,[12],> 10000 nM
same,IC50,[13],> 10000 nM
same,IC50,[14],> 10000 nM
same,IC50,[15],> 10000 nM
same,IC50,[16],2610 nM
same,IC50,[17],> 10000 nM
same,IC50,[18],> 10000 nM
same,IC50,[19],> 10000 nM
same,IC50,[20],> 10000 nM
same,IC50,[21],> 10000 nM
same,IC50,[22],> 10000 nM
same,IC50,[23],> 10000 nM
same,IC50,[24],> 10000 nM
same,IC50,[25],> 10000 nM
same,IC50,[26],> 10000 nM
same,IC50,[27],> 10000 nM
same,IC50,[28],> 10000 nM
same,IC50,[29],> 10000 nM
same,IC50,[30],> 10000 nM
same,IC50,[31],> 10000 nM
same,IC50,[32],> 10000 nM
same,IC50,[33],> 10000 nM
same,IC50,[34],663 nM
same,IC50,[35],> 10000 nM
same,IC50,[36],> 10000 nM
same,IC50,[37],> 10000 nM
same,IC50,[38],> 10000 nM
same,IC50,[39],> 10000 nM
same,IC50,[40],> 10000 nM
same,IC50,[41],> 10000 nM
same,IC50,[42],> 10000 nM
same,IC50,[43],> 10000 nM
same,IC50,[44],> 10000 nM
same,IC50,[45],> 10000 nM
same,IC50,[46],> 10000 nM
same,IC50,[47],> 10000 nM
same,IC50,[48],> 10000 nM
same,IC50,[49],> 10000 nM
Cc1cn(CCN2CCN(c3ccccc3-c3cc(C#N)cc(C(=O)NCCCN4CCCC4)c3)CC2)c2ccccc12,IC50,[1],1100 nM
same,IC50,[2],1110 nM
same,IC50,[3],5090 nM
same,IC50,[4],1140 nM
same,IC50,[5],3080 nM
same,IC50,[6],6030 nM
same,IC50,[7],1430 nM
same,IC50,[8],2340 nM
same,IC50,[9],1920 nM
same,IC50,[10],2700 nM
same,IC50,[11],2520 nM
same,IC50,[12],1340 nM
same,IC50,[13],2030 nM
same,IC50,[14],2660 nM
same,IC50,[15],2130 nM
same,IC50,[16],1490 nM
same,IC50,[17],1560 nM
same,IC50,[18],2950 nM
same,IC50,[19],2900 nM
same,IC50,[20],2360 nM
same,IC50,[21],2680 nM
same,IC50,[22],1480 nM
same,IC50,[23],2520 nM
same,IC50,[24],2950 nM
same,IC50,[25],2110 nM
same,IC50,[26],2060 nM
same,IC50,[27],2530 nM
same,IC50,[28],2740 nM
same,IC50,[29],2940 nM
same,IC50,[30],2980 nM
same,IC50,[31],3110 nM
same,IC50,[32],1700 nM
same,IC50,[33],2860 nM
same,IC50,[34],1170 nM
same,IC50,[35],3230 nM
same,IC50,[36],2690 nM
same,IC50,[37],4290 nM
same,IC50,[38],2910 nM
same,IC50,[39],1060 nM
same,IC50,[40],2520 nM
same,IC50,[41],2220 nM
same,IC50,[42],1560 nM
same,IC50,[43],925 nM
same,IC50,[44],3590 nM
same,IC50,[45],3120 nM
same,IC50,[46],2030 nM
same,IC50,[47],3530 nM
same,IC50,[48],3150 nM
same,IC50,[49],1140 nM
